From ChEMBL document CHEMBL1154048, “Design, synthesis and pharmacological evaluation of new 1-[3-(4-arylpiperazin-1-yl)-2-hydroxy-propyl]-3,3-diphenylpyrrolidin-2-one derivatives with antiarrhythmic, antihypertensive, and alpha-adrenolytic activity” (Eur J Med Chem, 2009) come the findings set out here.

Assay [1] is described as follows: Selectivity ratio of Kb for alpha1B adrenoceptor in guinea pig spleen to Kb for Alpha-1D adrenoceptor in Wistar rat thoracic aorta. In kind it is tissue-based. The method, boiled down: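 Isolated-tissue antagonism assays were run in guinea-pig spleen (α1B) and in endothelium-denuded ~4 mm thoracic aortic rings from male Wistar rats weighing 200–350 g (α1D). Aortic rings sat in Krebs–Henseleit at 37 °C, pH 7.4, gassed with O2/CO2 19:1, at 2 g tension. Two cumulative noradrenaline curves were run 60 min apart, with 30 min antagonist incubation and continuous propranolol. Schild pA2 was taken as pKB, n ≥ 5.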

Assay [2] deals with Rattus norvegicus. Nature of the assay: Hypotensive activity in normotensive Wistar rat assessed as diastolic blood pressure at 5 mg/kg, iv after 30 mins (Rvb=127 +/- 8.1 mmHg). The format is functional, Artery.
Assay [3] is filed under the species Rattus norvegicus. Kind of assay: Selectivity for rat cerebral cortex alpha1 adrenergic receptor over rat cerebral cortex alpha2 adrenergic receptor. The format is tissue-based. The method, boiled down:
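Rat cerebral cortex membranes were prepared in 50 mM Tris–HCl pH 7.6, homogenized and spun twice at 20 000 g. Competition was against [3H]prazosin 0.2 nM (α1) or [3H]clonidine 2 nM (α2), with 7–8 concentrations from 10^-11 to 10^-4 M. Nonspecific binding was defined with phentolamine for the prazosin assay. After filtration, binding was read by scintillation counting in duplicate. Ki was calculated by Cheng–Prusoff, and selectivity was compared from the α1 and α2 Ki values.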

In assay [4] the target is T1, Alpha-1D adrenergic receptor (Rattus norvegicus, UniProt P23944).
T1 sequence (P23944 whole entry): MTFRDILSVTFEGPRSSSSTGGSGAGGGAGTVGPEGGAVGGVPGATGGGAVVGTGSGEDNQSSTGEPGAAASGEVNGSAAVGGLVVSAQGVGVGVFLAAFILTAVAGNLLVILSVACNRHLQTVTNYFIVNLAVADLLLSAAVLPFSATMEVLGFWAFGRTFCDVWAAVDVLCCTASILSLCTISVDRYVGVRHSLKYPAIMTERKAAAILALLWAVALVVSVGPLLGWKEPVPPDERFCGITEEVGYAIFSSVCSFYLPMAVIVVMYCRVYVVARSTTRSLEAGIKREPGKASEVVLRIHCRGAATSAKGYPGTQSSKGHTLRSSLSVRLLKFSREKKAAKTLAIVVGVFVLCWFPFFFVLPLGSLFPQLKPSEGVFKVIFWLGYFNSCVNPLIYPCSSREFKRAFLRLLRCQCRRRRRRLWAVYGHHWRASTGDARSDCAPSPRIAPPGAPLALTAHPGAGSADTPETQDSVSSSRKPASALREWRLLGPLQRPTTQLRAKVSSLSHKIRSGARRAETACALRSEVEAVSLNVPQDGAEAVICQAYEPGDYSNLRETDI
Nature of the assay: (§1) Antagonist activity at Alpha-1D adrenoceptor in Wistar rat thoracic aorta assessed as inhibition of noradrenaline-induced contraction after 30 mins. In kind it is functional, tissue-based. To be noted: read-out: pA2 (converted). The method, boiled down:
(§2)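 Male Wistar rats (200–350 g) were anaesthetized with thiopental 75 mg/kg ip. Endothelium-denuded thoracic aorta rings (~4 mm) were held in Krebs–Henseleit at 37 °C, pH 7.4, gassed O2/CO2 19:1, at 2 g tension and equilibrated 3 h. Two cumulative noradrenaline curves were run 60 min apart, with 30 min antagonist incubation and continuous propranolol. EC50 came from non-linear regression, and Schild plots gave pA2. n = 5–8.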

Assay [5] has as its target T2, Alpha-1D adrenergic receptor (Rattus norvegicus) (UniProt P23944).
T2 sequence (whole entry): T1 sequence (P23944 whole entry)
The assay is described as §1. In kind it is functional, tissue-based. The method, boiled down:
as §2

Assay [6] concerns Rattus norvegicus. Nature of the assay: Hypotensive activity in normotensive Wistar rat assessed as systolic blood pressure at 5 mg/kg, iv after 10 mins (Rvb=142.5 +/- 3.6 mmHg). In kind it is functional, Artery.
Assay [7] has as its system Rattus norvegicus. Nature of the assay: Hypotensive activity in normotensive Wistar rat assessed as systolic blood pressure at 5 mg/kg, iv after 5 mins (Rvb=142.5 +/- 3.6 mmHg). The format is functional, Artery.
Assay [8] deals with Rattus norvegicus. Nature of the assay: Hypotensive activity in normotensive Wistar rat assessed as systolic blood pressure at 2.5 mg/kg, iv after 5 mins (Rvb=125.6 +/- 7.6 mmHg). In kind it is functional, Artery.
For assay [9], the system named is Rattus norvegicus. Nature of the assay: Hypotensive activity in normotensive Wistar rat assessed as diastolic blood pressure at 2.5 mg/kg, iv after 30 mins (Rvb=107.2 +/- 7.3 mmHg). The format is functional, Artery.
The subject of assay [10] is Rattus norvegicus. Kind of assay: Hypotensive activity in normotensive Wistar rat assessed as diastolic blood pressure at 2.5 mg/kg, iv after 60 mins (Rvb=107.2 +/- 7.3 mmHg). In kind it is functional, Artery.
Assay [11] has as its system Rattus norvegicus. Nature of the assay: Hypotensive activity in normotensive Wistar rat assessed as systolic blood pressure at 2.5 mg/kg, iv after 30 mins (Rvb=125.6 +/- 7.6 mmHg). In kind it is functional, Artery.
For assay [12], the system named is Rattus norvegicus. Kind of assay: Hypotensive activity in normotensive Wistar rat assessed as systolic blood pressure at 5 mg/kg, iv after 10 mins (Rvb=139 +/- 0.6 mmHg). In kind it is functional, Artery.
Assay [13] relates to Rattus norvegicus. Kind of assay: Hypotensive activity in normotensive Wistar rat assessed as systolic blood pressure at 5 mg/kg, iv after 30 mins (Rvb=140.5 +/- 1.1 mmHg). In kind it is functional, Artery.
Assay [14] relates to Rattus norvegicus. Nature of the assay: Hypotensive activity in normotensive Wistar rat assessed as diastolic blood pressure at 5 mg/kg, iv after 30 mins (Rvb=125.5 +/- 0.6 mmHg). In kind it is functional, Artery.
For assay [15], the system named is Rattus norvegicus. Nature of the assay: Hypotensive activity in normotensive Wistar rat assessed as diastolic blood pressure at 5 mg/kg, iv after 10 mins (Rvb=125.5 +/- 0.6 mmHg). The format is functional, Artery.
Assay [16] concerns Rattus norvegicus. Kind of assay: Hypotensive activity in normotensive Wistar rat assessed as systolic blood pressure at 5 mg/kg, iv after 60 mins (Rvb=140.5 +/- 1.1 mmHg). The format is functional, Artery.
For assay [17], the system named is Rattus norvegicus. Kind of assay: Hypotensive activity in normotensive Wistar rat assessed as diastolic blood pressure at 5 mg/kg, iv after 5 mins (Rvb=125.5 +/- 0.6 mmHg). In kind it is functional, Artery.
Assay [18] concerns Rattus norvegicus. Kind of assay: Hypotensive activity in normotensive Wistar rat assessed as systolic blood pressure at 5 mg/kg, iv after 5 mins (Rvb=140.5 +/- 1.1 mmHg). The format is functional, Artery.
The test system of assay [19] is Rattus norvegicus. Kind of assay: Hypotensive activity in normotensive Wistar rat assessed as systolic blood pressure at 5 mg/kg, iv after 10 mins (Rvb=140.5 +/- 1.1 mmHg). The format is functional, Artery.
In assay [20] the test system is Rattus norvegicus. Kind of assay: Hypotensive activity in normotensive Wistar rat assessed as diastolic blood pressure at 5 mg/kg, iv after 30 mins (Rvb=119 +/- 1.2 mmHg). The format is functional, Artery.
In assay [21] the test system is Rattus norvegicus. Kind of assay: Hypotensive activity in normotensive Wistar rat assessed as diastolic blood pressure at 5 mg/kg, iv after 20 mins (Rvb=119 +/- 1.2 mmHg). The format is functional, Artery.
Assay [22] has as its system Rattus norvegicus. Kind of assay: Hypotensive activity in normotensive Wistar rat assessed as systolic blood pressure at 5 mg/kg, iv after 10 mins (Rvb=138 +/- 0.9 mmHg). In kind it is functional, Artery.
Assay [23] relates to Rattus norvegicus. Nature of the assay: Hypotensive activity in normotensive Wistar rat assessed as diastolic blood pressure at 5 mg/kg, iv after 10 mins (Rvb=119 +/- 1.2 mmHg). In kind it is functional, Artery.
The subject of assay [24] is Rattus norvegicus. Kind of assay: Hypotensive activity in normotensive Wistar rat assessed as systolic blood pressure at 5 mg/kg, iv after 5 mins (Rvb=141.3 +/- 6.4 mmHg). The format is functional, Artery.
Assay [25] concerns Rattus norvegicus. Nature of the assay: Hypotensive activity in normotensive Wistar rat assessed as systolic blood pressure at 5 mg/kg, iv after 30 mins (Rvb=141.3 +/- 6.4 mmHg). The format is functional, Artery.
Assay [26] has as its system Rattus norvegicus. Nature of the assay: Hypotensive activity in normotensive Wistar rat assessed as systolic blood pressure at 5 mg/kg, iv after 60 mins (Rvb=141.3 +/- 6.4 mmHg). In kind it is functional, Artery.

Regarding `CCOc1ccccc1N1CCN(CC(O)CN2CCC(c3ccccc3)(c3ccccc3)C2=O)CC1.Cl.Cl` (stereo unspecified), the Ratio in assay [1] turned out to be 5.2. The Activity with Rattus norvegicus [2] was 96 mmHg; in [5] it was “Dose-dependent effect”; in the assay with Rattus norvegicus [6], 118 mmHg; with Rattus norvegicus [7], 130 mmHg. For the same molecule, in the assay listed under Rattus norvegicus [3], the Selectivity ratio stood at 10. For the same molecule, the Kb in assay [4] was 55 nM.
As to `COc1ccc(N2CCN(CC(O)CN3CCC(c4ccccc4)(c4ccccc4)C3=O)CC2)cc1.Cl.Cl` (stereo unspecified), the Activity with Rattus norvegicus [8] came to 126.6 mmHg; in the assay with Rattus norvegicus [9], 88.2 mmHg; with Rattus norvegicus [10], 88.2 mmHg; with Rattus norvegicus [11], 105.6 mmHg.
For `COc1ccccc1N1CCN(CC(O)CN2CCC(c3ccccc3)(c3ccccc3)C2=O)CC1.Cl.Cl` (stereo unspecified), the Activity with Rattus norvegicus [12] is listed as 122 mmHg.
Consider `Cl.Cl.O=C1N(CC(O)CN2CCN(c3ccccc3)CC2)CCC1(c1ccccc1)c1ccccc1` (stereo unspecified), for which the Activity came to 129 mmHg in the assay on Rattus norvegicus [13]; 113.5 mmHg in the assay with Rattus norvegicus [14]; 118.6 mmHg in the assay on Rattus norvegicus [15]; 126.5 mmHg in the assay with Rattus norvegicus [16]; 119 mmHg in the assay on Rattus norvegicus [17]; 135.5 mmHg in the assay on Rattus norvegicus [18]. The Activity in the assay on Rattus norvegicus [19] is 134.5 mmHg.
As to `Cl.Cl.O=C1N(CC(O)CN2CCN(c3ccccc3C(F)(F)F)CC2)CCC1(c1ccccc1)c1ccccc1` (stereo unspecified), the Activity in the assay on Rattus norvegicus [20] came to 103 mmHg; with Rattus norvegicus [21], 104 mmHg; in the assay with Rattus norvegicus [22], 122 mmHg; in the assay with Rattus norvegicus [23], 106.5 mmHg.
As to `Cc1ccccc1N1CCN(CC(O)CN2CCC(c3ccccc3)(c3ccccc3)C2=O)CC1.Cl.Cl` (stereo unspecified), the Activity came out at 132.3 mmHg with Rattus norvegicus [24], 133 mmHg in the assay on Rattus norvegicus [25] and 116 mmHg with Rattus norvegicus [26].
